{"source": "ChEMBL document CHEMBL1158528", "about": "“Synthesis of structurally simplified analogues of aplidinone A, a pro-apoptotic marine thiazinoquinone” (Bioorg Med Chem, 2010)", "key": {"[1]": {"tested_on": "Jurkat", "assay": "Cytotoxicity against human Jurkat cells after 24 hrs by PI staining based flow cytometry", "format": "functional, cell-based", "procedure,_shortened": "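Jurkat cells (10^6) were exposed to increasing concentrations for 24 h, then stained with propidium iodide (10 µg/mL in PBS) for 1 min at room temperature. Membrane-compromised cells were counted immediately by flow cytometry with 488 nm excitation.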"}, "[2]": {"tested_on": "Jurkat", "assay": "Cell cycle arrest in human Jurkat cells assessed as increase in apoptotic cells after 24 hrs by flow cytometry", "format": "functional, cell-based", "procedure,_shortened": "(§1)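 Jurkat cells in RPMI 1640 with 10% FBS, 2 mM glutamine and antibiotics, at 37 °C and 5% CO2, were treated for 24 h. Cells were fixed in 70% ethanol for 24 h at 4 °C, washed with PBS containing 4% glucose, and digested with RNase A (50 U/mL) plus PI staining for 1 h at RT. The subdiploid (sub-G0/G1) fraction was measured by flow cytometry.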"}, "[3]": {"tested_on": "Jurkat 5.1 (human)", "assay": "Inhibition of TNF-alpha-induced NF-kappaB activation in human Jurkat 5.1 cells by luciferase assay relative to control"}, "[4]": {"tested_on": "AGS", "assay": "Cytotoxicity against human AGS cells after 48 hrs by calcein-AM assay", "format": "functional, cell-based", "procedure,_shortened": "(§2)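 Adherent lines were grown in DMEM with 10% heat-inactivated FBS, 2 mM glutamine, penicillin and streptomycin, seeded at 10^4 cells/well, and exposed to increasing concentrations for 48 h. DMSO stocks were diluted in medium, with final DMSO ≤1%. Calcein-AM (1 µM final) was added for 60 min, stopped on ice, and cells were washed twice with cold HBSS. Fluorescence was read at 485/535 nm to derive IC50.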"}, "[5]": {"tested_on": "HCT-116", "assay": "Cytotoxicity against human HCT116 cells after 48 hrs by calcein-AM assay", "format": "functional, cell-based", "conditions": "HCT-116, 48 h", "procedure,_shortened": "as §2"}, "[6]": {"tested_on": "Jurkat", "assay": "Cell cycle arrest in human Jurkat cells assessed as apoptotic cells at 25 uM after 24 hrs by flow cytometry", "format": "functional", "procedure,_shortened": "as §1"}, "[7]": {"tested_on": "HeLa", "assay": "Cytotoxicity against human HeLa cells after 48 hrs by calcein-AM assay", "format": "functional, cell-based", "procedure,_shortened": "as §2"}, "[8]": {"tested_on": "A549", "assay": "Cytotoxicity against human A549 cells after 48 hrs by calcein-AM assay", "format": "functional, cell-based", "conditions": "A549, 48 h", "procedure,_shortened": "as §2"}, "[9]": {"assay": "Cytotoxicity against human 293T cells after 48 hrs by calcein-AM assay", "format": "cell-based", "conditions": "HEK-293T", "procedure,_shortened": "as §2"}, "[10]": {"tested_on": "Jurkat", "assay": "Cell cycle arrest in human Jurkat cells assessed as apoptotic cells at 10 uM after 24 hrs by flow cytometry", "format": "functional", "procedure,_shortened": "as §1"}}, "note": "The source made the active and inactive calls. No cut-off for these calls is given here.", "data": [{"smiles": "CCCCCCCCCCCCCCC1=C(OC)C(=O)C2=C(NCCS2(=O)=O)C1=O", "values": [{"measurement": "IC50", "setting": "[1]", "result": "> 50", "unit": "µM"}]}, {"smiles": "CCC1=C(OC)C(=O)C2=C(NCCS2(=O)=O)C1=O", "values": [{"measurement": "Activity", "setting": "[2]", "result": "Active"}, {"measurement": "Activity", "setting": "[3]", "result": "inactive"}, {"measurement": "IC50", "setting": "[1]", "result": "> 50", "unit": "µM"}]}, {"smiles": "CCC1=C(OC)C(=O)C2=C(C1=O)S(=O)(=O)CCN2", "values": [{"measurement": "IC50", "setting": "[4]", "result": "> 50", "unit": "µM"}, {"measurement": "Activity", "setting": "[2]", "result": "Active"}, {"measurement": "IC50", "setting": "[5]", "result": "> 50", "unit": "µM"}, {"measurement": "Activity", "setting": "[6]", "result": 9.6, "unit": "%"}, {"measurement": "IC50", "setting": "[7]", "result": "> 50", "unit": "µM"}, {"measurement": "IC50", "setting": "[1]", "result": "> 50", "unit": "µM"}, {"measurement": "IC50", "setting": "[8]", "result": "> 50", "unit": "µM"}, {"measurement": "IC50", "setting": "[9]", "result": 32.6, "unit": "µM"}]}, {"smiles": "CCCCCCCCC1=C(OC)C(=O)C2=C(C1=O)S(=O)(=O)CCN2", "values": [{"measurement": "IC50", "setting": "[4]", "result": 7.2, "unit": "µM"}, {"measurement": "Activity", "setting": "[3]", "result": "Active"}, {"measurement": "Activity", "setting": "[10]", "result": 26.5, "unit": "%"}, {"measurement": "IC50", "setting": "[5]", "result": 14.1, "unit": "µM"}, {"measurement": "Activity", "setting": "[6]", "result": 45, "unit": "%"}, {"measurement": "IC50", "setting": "[7]", "result": 24.8, "unit": "µM"}, {"measurement": "IC50", "setting": "[1]", "result": 20.7, "unit": "µM"}, {"measurement": "IC50", "setting": "[8]", "result": 13, "unit": "µM"}, {"measurement": "IC50", "setting": "[9]", "result": 8.7, "unit": "µM"}]}, {"smiles": "COC1=C(C/C=C(\\C)CCC=C(C)C)C(=O)C2=C(C1=O)S(=O)(=O)CCN2", "note": "[APLIDINONE A]", "values": [{"measurement": "IC50", "setting": "[1]", "result": 44.5, "unit": "µM"}]}, {"smiles": "CCCCCCCCCCCCCCC1=C(OC)C(=O)C2=C(C1=O)S(=O)(=O)CCN2", "values": [{"measurement": "IC50", "setting": "[4]", "result": 45, "unit": "µM"}, {"measurement": "IC50", "setting": "[5]", "result": 44.8, "unit": "µM"}, {"measurement": "IC50", "setting": "[7]", "result": 47.9, "unit": "µM"}, {"measurement": "IC50", "setting": "[1]", "result": "> 50", "unit": "µM"}, {"measurement": "IC50", "setting": "[8]", "result": 50.8, "unit": "µM"}, {"measurement": "IC50", "setting": "[9]", "result": 47.9, "unit": "µM"}]}, {"smiles": "CCCCCCCCC1=C(OC)C(=O)C2=C(NCCS2(=O)=O)C1=O", "values": [{"measurement": "Activity", "setting": "[2]", "result": "Active"}, {"measurement": "IC50", "setting": "[1]", "result": "> 50", "unit": "µM"}]}]}
